Results as given in ChEMBL document CHEMBL1126557, “Novel antiasthmatic agents with dual activities of thromboxane A2 synthetase inhibition and bronchodilation. 2. 4-(3-Pyridyl)-1(2H)-phthalazinones” (J Med Chem, 1993).

Tests used:
[1] = organism: Cavia porcellus; experiment: In vitro bronchodilatory activity in guinea pig isolated tracheal strips; type: functional; conditions: Trachea
[2] = system: Thromboxane-A synthase (Oryctolagus cuniculus); experiment: Tested in vitro against rabbit thromboxane A2 synthetase (TXA2) at 1 uM
[3] = biological target: T1, Thromboxane-A synthase (Rattus norvegicus) (UniProt P49430); experiment: Tested ex vivo against TXA2 production in rat serum at 1 hr after peroral dose of 30 mg/kg and anesthetized with ether; type: functional, organism-based; design: dose 30 mg/kg
T1 sequence (whole entry): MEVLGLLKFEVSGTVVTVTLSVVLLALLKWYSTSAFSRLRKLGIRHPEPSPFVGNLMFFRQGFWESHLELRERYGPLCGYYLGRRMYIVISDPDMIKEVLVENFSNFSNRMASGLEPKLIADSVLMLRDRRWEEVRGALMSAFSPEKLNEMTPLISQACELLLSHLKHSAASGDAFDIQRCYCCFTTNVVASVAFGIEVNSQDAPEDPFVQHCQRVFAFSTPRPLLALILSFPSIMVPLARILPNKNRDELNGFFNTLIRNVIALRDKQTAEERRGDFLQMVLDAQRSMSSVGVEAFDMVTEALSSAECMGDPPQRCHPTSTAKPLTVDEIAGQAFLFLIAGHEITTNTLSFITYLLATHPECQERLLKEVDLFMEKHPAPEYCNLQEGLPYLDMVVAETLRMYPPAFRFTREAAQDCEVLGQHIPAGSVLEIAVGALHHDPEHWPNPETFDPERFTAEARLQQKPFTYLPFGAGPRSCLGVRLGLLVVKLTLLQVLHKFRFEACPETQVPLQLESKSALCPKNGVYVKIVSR
Outline: (§1)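 Male SD rats (240–260 g), fasted 20 h, dosed orally with compound in 0.5% carboxymethylcellulose or vehicle alone. At 1 h, ether anesthesia and 2 mL cardiac blood taken and clotted at 37 °C for 90 min.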

[4] = system: Cavia porcellus; experiment: In vivo inhibitory effect on airway constriction induced by histamine 2-5 micro g/kg iv at 1 min after 10 mg/kg iv dose of compound; type: functional
Outline: (§2)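 Male Dunkin-Hartley guinea pigs anesthetized with pentobarbital 35 mg/kg ip, jugular vein and trachea cannulated, ventilated at 10 mL/kg, 60 strokes/min. Insufflation pressure recorded. Histamine 2–5 μg/kg iv repeated every 10 min until a reproducible control response. Compound 10 mg/kg iv 1 min before the next challenge.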

[5] = biological target: T1, Thromboxane-A synthase (Rattus norvegicus); experiment: Tested ex vivo against TXA2 production in male SD rats at 1 hr after peroral dose of 30 mg/kg and anesthetized with ether; type: functional, organism-based; design: dose 30 mg/kg; outline: as §1
[6] = system: Cavia porcellus; experiment: In vivo inhibitory effect on airway constriction induced by histamine 2-5 ug/kg iv at 1 min after 10 mg/kg iv dose of compound; type: functional; outline: as §2
[7] = system: Rattus norvegicus; experiment: Tested ex vivo against serum TXB2 production at 1 hr after oral dose of 30 mg/kg of drug to rat; type: functional; outline: as §1
[8] = system: Rattus norvegicus; experiment: Tested ex vivo against serum TXB2 production at 1 hr after oral dose of 3 mg/kg of drug to rat; type: functional; outline: as §1

| IC50 [1] | inhibition [2] | inhibition [3] | Compound | further results |
| --- | --- | --- | --- | --- |
| 4.57 µM | 69% | – | O=c1c2ccccc2c(-c2cccnc2)nn1CCO | – |
| 64.6 µM | 89% | – | CC(C)NC(=O)CCCn1nc(-c2cccnc2)c2ccccc2c1=O | – |
| 21.9 µM | 99% | – | CCCCCCCCn1nc(-c2cccnc2)c2ccccc2c1=O | – |
| > 100 µM | 13% | – | O=C(O)Cn1nc(-c2cccnc2)c2ccccc2c1=O | – |
| 9.12 µM | – | – | O=c1c2ccccc2c(-c2cccnc2)nn1CCSc1ccccc1 | inhibition [5]: 52% |
| 3.16 µM | 4% | 5% | CCn1nc(-c2nccs2)c2ccccc2c1=O | – |
| 0.562 µM | 77% | 69% | CCn1nc(-c2cncs2)c2ccccc2c1=O | – |
| 2.75 µM | 97% | 80% | O=c1c2ccccc2c(-c2cccnc2)nn1C1CCCC1 | – |
| 15.8 µM | 0% | – | CCn1nc(-n2cncn2)c2ccccc2c1=O | – |
| 11 µM | 86% | – | O=c1c2ccccc2c(-c2cccnc2)nn1CCSc1ncccn1 | – |
| 5.37 µM | 53% | 72% | CCn1nc(-n2ccnc2)c2ccccc2c1=O | – |
| 26.3 µM | 93% | – | O=c1c2ccccc2c(-c2cccnc2)nn1CCNS(=O)(=O)c1ccccc1 | – |
| 14.8 µM | 96% | – | O=c1c2ccccc2c(-c2cccnc2)nn1S(=O)(=O)c1ccccc1 | – |
| 11 µM | 37% | – | CCn1nc(-c2cnccn2)c2ccccc2c1=O | – |
| 5.89 µM | 95% | – | COC(=O)c1ccc(Cn2nc(-c3cccnc3)c3ccccc3c2=O)cc1 | – |

Continued, molecule first:

| Compound | IC50 [1] | inhibition [2] | inhibition [3] | further results |
| --- | --- | --- | --- | --- |
| O=C1c2ccccc2C(=O)N1CCn1nc(-c2cccnc2)c2ccccc2c1=O | 21.9 µM | 87% | – | – |
| Oc1nnc(-n2ccnc2)c2ccccc12 | 8.32 µM | – | 87% | – |
| O=c1c2ccccc2c(-c2cccnc2)nn1CCn1cnnn1 | 24 µM | 43% | 77% | – |
| O=c1c2ccccc2c(-c2cccnc2)nn1CCSC1=NCCS1 | 10.5 µM | – | – | – |
| O=c1c2ccccc2c(-c2cccnc2)nn1CC1CCCCC1 | 0.209 µM | 98% | – | – |
| CCOC(=O)Cn1nc(-c2cccnc2)c2ccccc2c1=O | 43.7 µM | 28% | 0% | – |
| COCCn1nc(-c2cccnc2)c2ccccc2c1=O | 9.33 µM | 55% | – | – |
| CC(C)n1nc(-c2cccnc2)c2ccccc2c1=O | 3.09 µM | 87% | 82% | – |
| O=c1c2ccccc2c(-c2cccnc2)nn1CCCCSc1ncccn1 | 6.17 µM | 96% | – | – |
| CC(C)=CCn1nc(-c2cccnc2)c2ccccc2c1=O | 1.38 µM | 94% | – | – |
| CCn1nc(-c2cncnc2)c2ccccc2c1=O | 9.55 µM | 26% | – | – |
| CCOC(=O)CCCn1nc(-c2cccnc2)c2ccccc2c1=O | 10 µM | 95% | – | – |
| C=CCn1nc(-c2cccnc2)c2ccccc2c1=O | 2.14 µM | 70% | 82% | inhibition in vivo at 10 mg/kg [4]: 100% |
| CCCCn1nc(-c2cccnc2)c2ccccc2c1=O | 2.29 µM | 91% | 100% | – |
| Oc1nnc(-c2cccnc2)c2ccccc12 | 10.2 µM | 26% | 78% | – |
| CC(=O)OCCn1nc(-c2cccnc2)c2ccccc2c1=O | 9.77 µM | 32% | – | – |

| Compound | IC50 [1] | inhibition [2] | inhibition [3] | further results |
| --- | --- | --- | --- | --- |
| O=c1c2ccccc2c(-c2cccnc2)nn1CCn1ccnc1 | – | 37% | – | inhibition in vivo at 10 mg/kg [4]: 97% |
| NCCn1nc(-c2cccnc2)c2ccccc2c1=O | > 100 µM | 29% | – | – |
| CC(C)n1nc(-c2cncs2)c2ccccc2c1=O | 3.39 µM | – | – | inhibition [5]: 71% |
| Oc1nnc(-n2cncn2)c2ccccc12 | 16.6 µM | – | – | – |
| CC(=O)Cn1nc(-c2cccnc2)c2ccccc2c1=O | 40.7 µM | 13% | – | – |
| Oc1nnc(-c2nccs2)c2ccccc12 | 4.57 µM | – | – | inhibition [5]: 23% |
| Oc1nnc(-c2cncs2)c2ccccc12 | 1.2 µM | 38% | 70% | – |
| Cn1nc(-c2cccnc2)c2ccccc2c1=O | 11.5 µM | 63% | 94% | inhibition in vivo at 10 mg/kg [6]: 97% |
| CC(C)Cn1nc(-c2cncs2)c2ccccc2c1=O | 2.4 µM | – | – | – |
| CCCn1nc(-c2cccnc2)c2ccccc2c1=O | 3.16 µM | 86% | 93% | – |
| O=C(O)c1ccc(Cn2nc(-c3cccnc3)c3ccccc3c2=O)cc1 | 17 µM | 64% | – | – |
| O=c1c2ccccc2c(-c2cccnc2)nn1Cc1ccccc1 | 2.45 µM | 97% | 86% | – |
| O=C(O)/C=C/c1ccc(Cn2ccnc2)cc1 [OZAGREL] | > 1000 µM | – | 92% | inhibition in vivo at 30 mg/kg [7]: 92%; inhibition in vivo at 3 mg/kg [8]: 86%; inhibition in vivo at 10 mg/kg [4]: 0% |
| O=C(O)CCCn1nc(-c2cccnc2)c2ccccc2c1=O | > 100 µM | 73% | – | – |
| O=C(c1cccs1)n1nc(-c2cccnc2)c2ccccc2c1=O | 12.3 µM | 37% | – | – |
| O=c1c2ccccc2c(-c2cccnc2)nn1Cc1cccc(Cl)c1 | 4.17 µM | 95% | – | – |
